The values that follow come from ChEMBL document CHEMBL1124538, “Mono and bis(bioreductive) alkylating agents: synthesis and antitumor activities in a B16 melanoma model” (J Med Chem, 1989).

For series [1], the system named is Mus musculus. As to the kind of experiment: (§1) Antitumor efficacy against subcutaneously implanted B16 melanoma tumor in BDF1 hybrid mice, administered intraperitoneally with 10 mg/kg of compound. It counts as functional. The method, boiled down: (§2)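 Female BDF1 mice received 0.5 mL B16 tumor brei sc into the shaved dorsoscapular area; the brei was a 1:10 w/v dilution in HBSS from tumor passaged sc in C57BL/6 mice. Dosing was ip for 9 consecutive days once the tumor was palpable, in saline, 0.3% Klucel or 0.33% Klucel/NaHCO3. Mice were observed daily for up to 120 days. %T/C is median survival treated/control (NCI Instruction 14); active if ≥140.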

Series [2] relates to B16. As to the kind of experiment: (§3) Percent B16 melanoma growth inhibition at dose 10 mg/kg in mice. The note with it: for inhibition in vivo at 10 mg/kg: Mus musculus, B16, dose 10 mg/kg; for Inhibition: dose 10 mg/kg. The class given is functional, Mus musculus. The method, boiled down:
(§4)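 B16 brei (1:10 w/v in HBSS, 0.5 mL) was implanted sc into female BDF1 mice. Mice got ip doses for 9 consecutive days after the tumor became palpable, in saline, 0.3% Klucel or 0.33% Klucel/NaHCO3. Serial tumor diameters were measured. Inhibition = 100 − [(change in average tumor diameter, treated/control) × 100]; active if ≥25%.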

The test system of series [3] is B16. As to the kind of experiment: Percent B16 melanoma growth inhibition at dose 20 mg/kg in mice. It counts as functional, Mus musculus. The note with it: for inhibition in vivo at 20 mg/kg: Mus musculus, B16, dose 20 mg/kg. The method, boiled down: as §4
The test system of series [4] is B16. In words: Percent B16 melanoma growth inhibition at dose 4 mg/kg in mice. It counts as functional. The note with it: Mus musculus. In short, it runs like this: as §4
Series [5] relates to Mus musculus. In words: Compound was tested for increase in life span of P388 leukemia bearing mice at dose of 10 mg/Kg; Did nto increase significantly. It counts as functional, organism-based.
Series [6] relates to Mus musculus. In words: Compound was tested for increase in life span of P388 leukemia bearing mice at dose of 20 mg/Kg; Showed Toxicity, and weight loss. The note with it: in vivo. The class given is organism-based.
In series [7] the test system is Mus musculus. In words: Compound was tested for increase in life span of P388 leukemia bearing mice at dose of 40 mg/Kg; Showed Toxicity, and weight loss. It counts as organism-based. The note with it: in vivo.
Series [8] relates to Mus musculus. As to the kind of experiment: Compound was tested for increase in life span of P388 leukemia bearing mice at dose of 5 mg/Kg; Did nto increase significantly. The class given is functional, organism-based.
In series [9] the test system is Mus musculus. In words: Antitumor efficacy against subcutaneously implanted B16 melanoma tumor in BDF1 hybrid mice, administered intraperitoneally with 20 mg/kg of compound. The class given is functional. In short, it runs like this:
as §2

Series [10] has as its system Mus musculus. As to the kind of experiment: Antitumor efficacy against subcutaneously implanted B16 melanoma tumor in BDF1 hybrid mice, administered intraperitoneally with 4 mg/kg of compound. It counts as functional. The method, boiled down: as §2
In series [11] the test system is B16. The series is described as §1. It counts as functional, Mus musculus. The method, boiled down: as §2
Series [12] has as its system Mus musculus. The description is as §3. The note with it: B16, dose 10 mg/kg. It counts as functional. In short, it runs like this:
as §4

Several values for one entry are separate records, joined by “and”; a condition that tells them apart may be missing. Equal entries are not always repeated.

On to `O=C(O)CCC(=O)OCC1=CC(=O)C(COC(=O)CCC(=O)O)=CC1=O`, for which the T/C in the series on Mus musculus [1] (10 mg/kg) was 115% and 111%. Besides, in the series on B16 [2], the inhibition in vivo at 10 mg/kg was found to be 38% and the Inhibition is reported as 19%.
As for `O=C(O)CCC(=O)OCC1=CC(=O)C(CCC2=CC(=O)C(COC(=O)CCC(=O)O)=CC2=O)=CC1=O`, the T/C in the series with Mus musculus [1] (10 mg/kg) was 123% and 106%.
In the case of `CC(=O)OCC1=CC(=O)C(CCC2=CC(=O)C(COC(C)=O)=CC2=O)=CC1=O`, the T/C in the series with Mus musculus [1] came out at 129%. In the series with B16 [2], at 10 mg/kg the inhibition in vivo was 16%.
In the series on B16 [3], `CC(=O)OCC1=CC(=O)C=CC1=O` gave an inhibition in vivo at 20 mg/kg of 63%. Moreover, in the series with B16 [4], 4 mg/kg produced 31% inhibition in vivo. Moreover, the Increase in life-span result in the series on Mus musculus [5], with Mus musculus [6], with Mus musculus [7] and in the series with Mus musculus [8] was “Did nto increase significantly” in each case. Besides, the values for the T/C in the series on Mus musculus [9] and in the series with Mus musculus [10] were 142% and 144%, respectively.
In turn, `CC(=O)OCC1=CC(=O)C=C(COC(C)=O)C1=O` gave a T/C with Mus musculus [1] of 100%. This compound also returned an inhibition in vivo at 10 mg/kg with B16 [2] of 13%.
`O=C1C=C(CO)C(=O)C(CO)=C1` yielded an inhibition in vivo at 20 mg/kg in the series with B16 [3] of 36%. For the same compound, the T/C in the series with Mus musculus [1] is 90%; in the series on Mus musculus [9] it was 171%. In the series on B16 [2], this compound came in with an inhibition in vivo at 10 mg/kg of 19%.
As to `O=C1C=C(CBr)C(=O)C=C1CBr`, in the series on Mus musculus [1] (10 mg/kg), the T/C was 140% and 118%. Moreover, in the series with B16 [2], the inhibition in vivo at 10 mg/kg turned out to be 20% and the Inhibition turned out to be 30%.
Turning to `O=C1C=C(CCC2=CC(=O)C(CBr)=CC2=O)C(=O)C=C1CBr`, the T/C in the series on Mus musculus [1] worked out at 102%. The compound further registered an inhibition in vivo at 10 mg/kg in the series on B16 [2] of 16%.
In the series on Mus musculus [1], `COC1=CC(=O)C(COC(C)=O)=CC1=O` returned a T/C of 110%. In addition, the inhibition in vivo at 10 mg/kg with B16 [2] is 0%.
In the case of `O=C1C=CC(=O)C(COC(=O)CCC(=O)O)=C1`, in the series on B16 [3], testing at 20 mg/kg gave an inhibition in vivo of 19%. The T/C with B16 [11] stood at 130%; with Mus musculus [1], 164%; in the series with Mus musculus [9], 115%. In the series on B16 [2], this compound registered an inhibition in vivo at 10 mg/kg of 27%. For the same compound, the Inhibition with B16 [2] is given as 32%.
Compound `O=C1C=C(COC(=O)CCC(=O)O)C(=O)C(COC(=O)CCC(=O)O)=C1` returned an inhibition in vivo at 20 mg/kg in the series with B16 [3] of 23%. Further, in the series with B16 [3] (dose 20 mg/kg), the Inhibition was found to be 29%. The T/C with Mus musculus [9] (20 mg/kg) is 110% and 130%.
`O=C1C=C(CCl)C(=O)C=C1CCl`: in the series with Mus musculus [1], the T/C is 104%. Also, in the series with Mus musculus [12], the inhibition in vivo at 10 mg/kg was determined as 4%.
Take `O=C1C=C(CBr)C(=O)C(CBr)=C1`: in the series on Mus musculus [1], the T/C is 105%. The same compound returned an inhibition in vivo at 10 mg/kg with B16 [2] of 24%.
